From ChEMBL document CHEMBL1921684, “Targeting zymogen activation to control the matriptase-prostasin proteolytic cascade” (J Med Chem, 2011)
Activity calls are given as the source filed them. The calls are words filed in the database; no cut-off is given here.

How the values were obtained:
[1] = biological target: T1, Suppressor of tumorigenicity 14 protein (Homo sapiens, UniProt Q9Y5Y6); test: Inhibition of acid-induced matriptase activation in human 184A1N4 cells using mAb M69 by cell-based ELISA like assay
T1 sequence (Q9Y5Y6 whole entry): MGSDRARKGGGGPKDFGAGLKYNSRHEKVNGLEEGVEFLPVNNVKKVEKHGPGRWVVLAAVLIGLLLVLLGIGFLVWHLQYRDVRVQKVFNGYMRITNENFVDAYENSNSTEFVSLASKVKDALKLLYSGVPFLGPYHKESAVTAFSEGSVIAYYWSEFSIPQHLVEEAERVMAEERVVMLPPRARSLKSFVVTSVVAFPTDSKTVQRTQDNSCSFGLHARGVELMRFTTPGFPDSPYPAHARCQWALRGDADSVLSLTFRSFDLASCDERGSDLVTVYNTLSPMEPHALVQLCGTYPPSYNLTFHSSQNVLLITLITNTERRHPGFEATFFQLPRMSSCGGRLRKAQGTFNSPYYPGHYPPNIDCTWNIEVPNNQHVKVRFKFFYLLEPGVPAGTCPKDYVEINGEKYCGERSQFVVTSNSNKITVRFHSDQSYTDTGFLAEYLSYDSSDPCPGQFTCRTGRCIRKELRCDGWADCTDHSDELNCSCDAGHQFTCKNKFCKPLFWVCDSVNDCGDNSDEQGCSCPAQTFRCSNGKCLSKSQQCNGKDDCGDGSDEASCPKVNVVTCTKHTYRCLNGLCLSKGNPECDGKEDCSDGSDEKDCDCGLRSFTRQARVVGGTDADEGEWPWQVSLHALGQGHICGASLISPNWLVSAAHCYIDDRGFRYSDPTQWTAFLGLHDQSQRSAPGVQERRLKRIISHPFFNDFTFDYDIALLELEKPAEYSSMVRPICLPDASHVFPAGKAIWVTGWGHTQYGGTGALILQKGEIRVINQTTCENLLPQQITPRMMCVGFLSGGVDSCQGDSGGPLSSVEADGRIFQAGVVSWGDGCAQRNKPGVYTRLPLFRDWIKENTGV
Method in brief: (§1)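 184 A1N4 cells seeded at 8×10^4 cells/well 24 h ahead. Compound in pH 6.0 sodium phosphate buffer, 30 min at 4 °C, then 20 min at room temperature. Cells fixed in 4% formaldehyde with 0.1% Triton for 20 min. Activated matriptase detected with mAb M69, HRP anti-mouse IgG and TMB; A450. […] Screening used 5 μM final per compound in 1% DMSO.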

[2] = biological target: T2, Suppressor of tumorigenicity 14 protein (Homo sapiens) (UniProt Q9Y5Y6); test: Inhibition of acid-induced matriptase activation in human 184A1N4 cell homogenate using mAb M24 after 30 mins by Western blot analysis
T2 sequence (whole entry): T1 sequence (Q9Y5Y6 whole entry)
Method in brief: (§2)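 Insoluble fraction of 184 A1N4 cell homogenates (made in PBS, collected by centrifugation) preincubated with compound in 150 mM sodium phosphate pH 6.0 for 30 min at 4 °C. Activation then induced for 20 min at room temperature. Non-reduced, unboiled samples run on 7.5% SDS-PAGE. Immunoblot probed with mAb M24 (total matriptase) or M69 (activated matriptase); chemiluminescent detection; triplicate.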

[3] = biological target: T2, Suppressor of tumorigenicity 14 protein (Homo sapiens); test: Inhibition of acid-induced matriptase activation in human 184A1N4 cell homogenate using mAb M69 after 30 mins by Western blot analysis; method in brief: as §2
[4] = biological target: T2, Suppressor of tumorigenicity 14 protein (Homo sapiens); test: Inhibition of acid-induced matriptase activation in human 184A1N4 cells assessed as increase in 70 kDa latent matriptase using mAb M24 after 30 mins by Western blotting; type: cell-based
Method in brief: (§3)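 Intact 184 A1N4 cells pre-treated with compound in 150 mM sodium phosphate pH 6.0 for 30 min at 4 °C, then held 20 min at room temperature to drive activation. PBS served as non-activation control and buffer alone as activation control. Cells lysed in PBS with 1 mM DTNB and 1% Triton X-100. Non-reduced, unboiled lysates run on 7.5% SDS-PAGE. Blots probed with M24 (70-kDa latent form, 120-kDa matriptase-HAI-1 complex) or M69 (activated matriptase); triplicate.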

[5] = biological target: T2, Suppressor of tumorigenicity 14 protein (Homo sapiens); test: Inhibition of acid-induced matriptase activation in human 184A1N4 cells assessed as decrease in 120 kDa enzyme-HAI-1 complex using mAb M24 after 30 mins by Western blotting relative to untreated control; type: cell-based; method in brief: as §3
[6] = biological target: T2, Suppressor of tumorigenicity 14 protein (Homo sapiens); test: Inhibition of acid-induced matriptase activation in human 184A1N4 cells assessed as decrease in 120 kDa enzyme-HAI-1 complex using mAb M69 after 30 mins by Western blotting; type: cell-based; method in brief: as §3
[7] = biological target: T2, Suppressor of tumorigenicity 14 protein (Homo sapiens); test: Inhibition of acid-induced matriptase activation in human 184A1N4 cells assessed as decrease in 120 kDa enzyme-HAI-1 complex using mAb M24 at 5 uM after 30 mins by Western blotting relative to untreated control; type: cell-based; method in brief: as §3
[8] = biological target: T2, Suppressor of tumorigenicity 14 protein (Homo sapiens); test: Inhibition of acid-induced matriptase activation in human 184A1N4 cells assessed as increase in 70 kDa latent matriptase using mAb M24 at 5 uM after 30 mins by Western blotting; type: cell-based; method in brief: as §3
[9] = biological target: T2, Suppressor of tumorigenicity 14 protein (Homo sapiens); test: Inhibition of acid-induced matriptase activation in human HaCaT cells using mAb M24 after 30 mins by Western blot analysis; type: cell-based
Method in brief: (§4)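 HaCaT keratinocytes (DMEM, 10% FBS) incubated with compound in phosphate buffer pH 6.0 for 30 min at 4 °C, then 20 min at room temperature. Controls were PBS (no activation) and buffer alone. Lysates run non-reduced on 7.5% SDS-PAGE. Immunoblots probed with M24 (total matriptase), M69 (activated matriptase) and a polyclonal anti-prostasin antibody detecting the prostasin-HAI-1 complex.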

[10] = biological target: T2, Suppressor of tumorigenicity 14 protein (Homo sapiens); test: Inhibition of acid-induced matriptase activation in human HaCaT cells using mAb M69 after 30 mins by Western blot analysis; type: cell-based; method in brief: as §4
[11] = biological target: T2, Suppressor of tumorigenicity 14 protein (Homo sapiens); test: Inhibition of acid-induced matriptase-mediated prostasin activation in human HaCaT cells assessed as decrease in prostatin-HAI-1 complex after 30 mins by Western blot analysis; type: cell-based; method in brief: as §4
[12] = biological target: T2, Suppressor of tumorigenicity 14 protein (Homo sapiens); test: Inhibition of acid-induced matriptase activation in human 184A1N4 cells using mAb M24 after 20 mins by Western blotting; type: cell-based; method in brief: as §3
[13] = biological target: T2, Suppressor of tumorigenicity 14 protein (Homo sapiens); test: Inhibition of acid-induced matriptase activation in human 184A1N4 cells using mAb M69 after 20 mins by Western blotting; type: cell-based; method in brief: as §3
[14] = biological target: T2, Suppressor of tumorigenicity 14 protein (Homo sapiens); test: Inhibition of acid-induced matriptase activation in human 184A1N4 cells using mAb M69 after 20 mins by cell-based ELISA-like assay; method in brief: as §1
[15] = biological target: T2, Suppressor of tumorigenicity 14 protein (Homo sapiens); test: Inhibition of acid-induced matriptase activation in human 184A1N4 cells using mAb M69 at 5 uM by cell-based ELISA like assay; method in brief: as §1
[16] = biological target: T2, Suppressor of tumorigenicity 14 protein (Homo sapiens); test: Inhibition of acid-induced matriptase activation in human 184A1N4 cells assessed as enzyme-HAI-1 complex using mAb M24 at 5 uM after 30 mins by Western blotting; type: cell-based; method in brief: as §3

Compound | IC50 [1] [µM] | inhibition [2] | inhibition [3] | inhibition [6] | further results
Cc1nc(N2C(=O)C(O)=C(C(=O)c3ccccc3)C2c2cccs2)sc1C (stereo unspecified) | 21.8 | Dose-dependent effect | Dose-dependent effect | – | –
Cc1nc(N2C(=O)C(O)=C(C(=O)c3cccs3)C2c2cccs2)sc1C (stereo unspecified) | 2.6 | Dose-dependent effect | Dose-dependent effect | Active | inhibition [4]: Dose-dependent effect; inhibition [5]: Dose-dependent effect; inhibition [7]: Active; inhibition [8]: Active; inhibition [9]: Dose-dependent effect; inhibition [10]: Dose-dependent effect; inhibition [11]: Dose-dependent effect
[Cl-].[Na+] | – | – | – | – | inhibition [12]: Dose-dependent effect; inhibition [13]: Dose-dependent effect; inhibition [14]: Dose-dependent effect
O=C(C1=C(O)C(=O)N(c2nccs2)C1c1cccs1)c1cccs1 (stereo unspecified) | 9.8 | Dose-dependent effect | Dose-dependent effect | – | inhibition [15]: Active; inhibition [16]: Active
Cc1nc(N2C(=O)C(O)=C(C(=O)c3cccs3)C2c2ccccc2)sc1C (stereo unspecified) | 7 | Dose-dependent effect | Dose-dependent effect | Active | –
